{
  "source": "PubChem BioAssay AID540266",
  "about": "(Southern Research Specialized Biocontainment Screening …, 2011)",
  "note": "Where “and” joins values, the source holds several entries; their conditions need not be identical. Identical values can stand only once. Calls of active or inactive are those of the source.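 Rule for the calls: active = any dose giving under 70% viability, per first replicate; inactive = the rest.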",
  "data": [
    {"test_system": "not listed separately", "assay": "HEp-2 cell cytotoxicity, dose response, cytotoxicity control for RSV inhibitor project, CellTiter-Glo luminescence, synthesized compounds, set 11 (AID 540266)", "details": "HEp-2 cell viability, luminescence (CellTiter-Glo); at 200 µM (top of the series)", "in_short": "(§1)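 System: HEp-2 human cell line, uninfected (no virus added) | Compound dosing: 8 doses, 1:2 steps, 0.5% DMSO | Times: 6 d compound exposure, 37 °C | Signal: CellTiter-Glo luminescence | Evaluation: % viability versus median cell controls, CC50 via 0–100-bounded 4-parameter fit | Replicates: Triplicate wells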", "values": [
      {"compound": "Cc1ccc(Cn2c(=O)n(Cc3ccc(C(=O)Nc4ccncc4)cc3)c(=O)c3ccccc32)cc1", "viability": "84% (inactive)"}
    ]},
    {"test_system": "HEp-2 cell viability, luminescence (CellTiter-Glo)", "assay": "HEp-2 cell cytotoxicity, dose response, cytotoxicity control for RSV inhibitor project, CellTiter-Glo luminescence, synthesized compounds, set 11 (AID 540266)", "details": "not given", "in_short": "as §1", "values": [
      {"compound": "COCCCNC(=O)c1ccc(Cn2c(=O)c3ccccc3n(Cc3ccccc3F)c2=O)cc1", "CC50": "7.1 µM"},
      {"compound": "COCCCNC(=O)c1ccc(Cn2c(=O)c3ccccc3n(Cc3ccc(F)cc3)c2=O)cc1", "CC50": "7.09 µM"},
      {"compound": "Cc1ccc(Cn2c(=O)n(Cc3ccc(C(=O)NCCCN(C)C)cc3)c(=O)c3ccccc32)cc1", "CC50": "15.1 µM"},
      {"compound": "Cc1ccc(Cn2c(=O)n(Cc3ccc(C(=O)NC(C)(C)C)cc3)c(=O)c3ccccc32)cc1", "CC50": "12.1 µM"},
      {"compound": "COCCCNC(=O)c1ccc(Cn2c(=O)c3ccccc3n(Cc3ccc(Br)cc3)c2=O)cc1", "CC50": "138 µM"},
      {"compound": "COCCCNC(=O)c1ccc(Cn2c(=O)c3ccccc3n(Cc3ccc(C)c(C(F)(F)F)c3)c2=O)cc1", "CC50": "71.3 µM"},
      {"compound": "COCCCNC(=O)c1ccc(Cn2c(=O)c3ccccc3n(Cc3ccc([N+](=O)[O-])cc3)c2=O)cc1", "CC50": "113 µM"},
      {"compound": "Cc1ccc(Cn2c(=O)n(Cc3ccc(C(=O)NCCCOC(C)C)cc3)c(=O)c3ccccc32)cc1", "CC50": "19.1 µM"},
      {"compound": "COCCCNC(=O)c1ccc(Cn2c(=O)c3ccccc3n(Cc3ccc(OC)cc3)c2=O)cc1", "CC50": "149 µM"},
      {"compound": "COCCCNC(=O)c1ccc(Cn2c(=O)c3ccccc3n(Cc3ccc(C(F)(F)F)cc3)c2=O)cc1", "CC50": "79.2 µM"},
      {"compound": "COCCCNC(=O)c1ccc(Cn2c(=O)c3ccccc3n(Cc3cccc(Br)c3)c2=O)cc1", "CC50": "3.32 µM"},
      {"compound": "CCOCCCNC(=O)c1ccc(Cn2c(=O)c3ccccc3n(Cc3ccc(C)cc3)c2=O)cc1", "CC50": "8.5 µM"},
      {"compound": "Cc1ccc(C)c(NC(=O)[C@@H]2CCCN2S(=O)(=O)c2cccc3cccnc23)c1", "CC50": "34.7 µM and 32.9 µM"},
      {"compound": "COCCCNC(=O)c1ccc(Cn2c(=O)c3ccccc3n(Cc3ccccc3Br)c2=O)cc1", "CC50": "7.99 µM"}
    ]}
  ]
}
